# ChEMBL document CHEMBL4808213, “2-(Halogenated Phenyl) acetamides and propanamides as potent TRPV1 antagonists” (Bioorg Med Chem Lett, 2021)
# pKi: −log10 of the molar value. Calls of active or inactive are those of the source. The calls are words filed in the database; no cut-off is given here.
# Tested on: Mus musculus
# Experiment: Analgesic activity in ip dosed mouse model of formalin-induced paw edema assessed as reduction in pain behaviour by measuring effective dose in 1st phase
# Format: functional
# Conditions: not given
# In short: (§1)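 Formalin test in mice, with antagonist given by intraperitoneal injection before testing. Nociceptive behaviour was scored separately in the 1st and 2nd phases. Several doses were tested, and ED50 for each phase was derived from the dose-response.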
row,SMILES,ED50 [mg/kg]
1,CC(C)(C)c1cc(CNC(=O)Cc2cccc(F)c2F)n(-c2cccc(Cl)c2)n1,50.5

# Tested on: Mus musculus
# Experiment: Analgesic activity in ip dosed mouse model of formalin-induced paw edema assessed as reduction in pain behaviour by measuring effective dose in 2nd phase
# Format: functional
# Conditions: not given
# In short: as §1
row,SMILES,ED50 [mg/kg]
1,CC(C)(C)c1cc(CNC(=O)Cc2cccc(F)c2F)n(-c2cccc(Cl)c2)n1,29.5

# Molecular target: T1, Transient receptor potential cation channel subfamily V member 1 (Homo sapiens, UniProt Q8NER1)
# T1 sequence (Q8NER1 whole entry): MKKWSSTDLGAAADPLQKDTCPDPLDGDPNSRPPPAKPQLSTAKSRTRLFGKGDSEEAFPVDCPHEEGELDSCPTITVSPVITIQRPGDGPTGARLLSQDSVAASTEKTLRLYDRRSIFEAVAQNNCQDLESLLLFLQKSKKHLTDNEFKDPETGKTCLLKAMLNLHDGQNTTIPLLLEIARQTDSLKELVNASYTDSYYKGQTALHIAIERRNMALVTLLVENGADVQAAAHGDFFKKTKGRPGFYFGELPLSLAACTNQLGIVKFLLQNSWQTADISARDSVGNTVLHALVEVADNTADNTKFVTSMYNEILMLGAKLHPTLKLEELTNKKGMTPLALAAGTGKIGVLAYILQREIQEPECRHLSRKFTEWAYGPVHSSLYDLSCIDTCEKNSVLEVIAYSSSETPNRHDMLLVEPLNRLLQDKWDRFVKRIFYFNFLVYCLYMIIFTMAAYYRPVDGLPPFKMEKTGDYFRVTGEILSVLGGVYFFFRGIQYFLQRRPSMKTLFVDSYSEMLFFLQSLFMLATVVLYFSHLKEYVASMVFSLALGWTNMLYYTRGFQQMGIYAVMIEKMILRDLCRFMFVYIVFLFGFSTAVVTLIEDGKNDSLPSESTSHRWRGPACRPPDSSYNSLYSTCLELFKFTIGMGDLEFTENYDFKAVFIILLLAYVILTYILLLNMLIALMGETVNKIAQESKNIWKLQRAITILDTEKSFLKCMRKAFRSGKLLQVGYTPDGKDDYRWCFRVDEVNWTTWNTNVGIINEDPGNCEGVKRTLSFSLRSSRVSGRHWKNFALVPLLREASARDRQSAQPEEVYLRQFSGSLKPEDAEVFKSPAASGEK
# Experiment: Partial agonist activity at human TRPV1 expressed in CHO cells
# Format: cell-based
# Conditions: filed as partial agonist
row,SMILES,Activity
1,CC1CCN(c2nc(C(F)(F)F)ccc2CNC(=O)C(C)c2ccc(F)cc2F)CC1 (configuration not stated),Active
2,CC1CCN(c2nc(C(F)(F)F)ccc2CNC(=O)C(C)c2ccc(Cl)c(F)c2)CC1 (configuration not stated),Active
3,CC(C(=O)NCc1cc(C(C)(C)C)nn1-c1cccc(Cl)c1)c1cccc(F)c1F (configuration not stated),Active
4,CC(C(=O)NCc1cc(C(F)(F)F)nn1-c1cccc(Cl)c1)c1cccc(F)c1 (configuration not stated),Active
5,CC(C(=O)NCc1cc(C(F)(F)F)nn1-c1cccc(Cl)c1)c1cccc(Cl)c1 (configuration not stated),Active
6,CC1CCN(c2nc(C(F)(F)F)ccc2CNC(=O)C(C)c2ccc(Cl)c(Cl)c2)CC1 (configuration not stated),Active
7,CC1CCN(c2nc(C(F)(F)F)ccc2CNC(=O)Cc2ccc(Cl)c(F)c2)CC1,Active
8,CC(C(=O)NCc1cc(C(F)(F)F)nn1-c1cccc(Cl)c1)c1ccc(F)cc1F (configuration not stated),Active
9,CC1CCN(c2nc(C(F)(F)F)ccc2CNC(=O)Cc2ccc(F)c(F)c2)CC1,Active
10,O=C(Cc1ccc(F)cc1)NCc1cc(C(F)(F)F)nn1-c1cccc(Cl)c1,Active
11,O=C(Cc1ccc(F)c(F)c1)NCc1cc(C(F)(F)F)nn1-c1cccc(Cl)c1,Active
12,CC(C(=O)NCc1cc(C(C)(C)C)nn1-c1cccc(Cl)c1)c1c(F)cccc1F (configuration not stated),Active
13,CC1CCN(c2nc(C(F)(F)F)ccc2CNC(=O)C(C)c2ccc(Cl)cc2)CC1 (configuration not stated),Active
14,CC(C(=O)NCc1cc(C(F)(F)F)nn1-c1cccc(Cl)c1)c1ccc(Cl)cc1 (configuration not stated),Active
15,CC(C(=O)NCc1cc(C(F)(F)F)nn1-c1cccc(Cl)c1)c1ccc(F)cc1 (configuration not stated),Active
16,CC(C(=O)NCc1cc(C(C)(C)C)nn1-c1cccc(Cl)c1)c1cc(F)ccc1F (configuration not stated),Active
17,CC(C(=O)NCc1cc(C(F)(F)F)nn1-c1cccc(Cl)c1)c1ccc(F)c(F)c1 (configuration not stated),Active
18,CC(C(=O)NCc1cc(C(F)(F)F)nn1-c1cccc(Cl)c1)c1cc(F)cc(F)c1 (configuration not stated),Active

# Next, values leading:
row,Activity,SMILES
1,Active,CC(C)(C)c1cc(CNC(=O)Cc2cc(F)ccc2F)n(-c2cccc(Cl)c2)n1
2,Active,CC(C(=O)NCc1cc(C(C)(C)C)nn1-c1cccc(Cl)c1)c1cccc(Cl)c1Cl (configuration not stated)
3,Active,CC(C)(C)c1cc(CNC(=O)Cc2ccc(Cl)c(F)c2)n(-c2cccc(Cl)c2)n1
4,Active,CC(C)(C)c1cc(CNC(=O)Cc2ccccc2F)n(-c2cccc(Cl)c2)n1
5,Active,CC(C)(C)c1cc(CNC(=O)Cc2ccc(F)cc2F)n(-c2cccc(Cl)c2)n1
6,Active,CC(C(=O)NCc1cc(C(C)(C)C)nn1-c1cccc(Cl)c1)c1ccccc1Cl (configuration not stated)
7,Active,CC(C)(C)c1cc(CNC(=O)Cc2cc(F)cc(F)c2)n(-c2cccc(Cl)c2)n1
8,Active,CC(C)(C)c1cc(CNC(=O)Cc2ccc(Cl)c(Cl)c2)n(-c2cccc(Cl)c2)n1

# Tested on: Mus musculus
# Experiment: Analgesic activity in mouse model of formalin-induced paw edema assessed as induction of hyperthermia at 10 mg/kg, ip
# Format: functional, organism-based
# Conditions: not given
# In short: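 Mice received 10 mg/kg intraperitoneally, and body temperature was then measured to check for hyperthermia.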
row,SMILES,Activity
1,CC(C)(C)c1cc(CNC(=O)Cc2cccc(F)c2F)n(-c2cccc(Cl)c2)n1,inactive

# Molecular target: T1, Transient receptor potential cation channel subfamily V member 1
# Experiment: Agonist activity at human TRPV1 expressed in CHO cells
# Format: cell-based
# Conditions: filed as agonist
row,SMILES,Activity
1,CC(C(=O)NCc1cc(C(C)(C)C)nn1-c1cccc(Cl)c1)c1ccc(F)c(F)c1 (configuration not stated),Active
2,CC(C(=O)NCc1cc(C(C)(C)C)nn1-c1cccc(Cl)c1)c1cccc(F)c1 (configuration not stated),Active
3,CC1CCN(c2nc(C(F)(F)F)ccc2CNC(=O)C(C)c2ccc(F)cc2)CC1 (configuration not stated),Active
4,CC(C(=O)NCc1cc(C(C)(C)C)nn1-c1cccc(Cl)c1)c1ccccc1F (configuration not stated),Active
5,CC1CCN(c2nc(C(F)(F)F)ccc2CNC(=O)Cc2ccc(F)cc2)CC1,Active
6,CC(C(=O)NCc1cc(C(C)(C)C)nn1-c1cccc(Cl)c1)c1ccc(F)cc1F (configuration not stated),Active
7,CC1CCN(c2nc(C(F)(F)F)ccc2CNC(=O)C(C)c2ccc(F)cc2Cl)CC1 (configuration not stated),Active
8,CC1CCN(c2nc(C(F)(F)F)ccc2CNC(=O)C(C)c2ccc(F)c(F)c2)CC1 (configuration not stated),Active
9,CC1CCN(c2nc(C(F)(F)F)ccc2CNC(=O)Cc2ccc(F)cc2F)CC1,Active
10,CC(C(=O)NCc1cc(C(C)(C)C)nn1-c1cccc(Cl)c1)c1ccc(F)cc1 (configuration not stated),Active
11,CC(C(=O)NCc1cc(C(C)(C)C)nn1-c1cccc(Cl)c1)c1ccc(Cl)cc1 (configuration not stated),Active
12,CC1CCN(c2nc(C(F)(F)F)ccc2CNC(=O)Cc2ccc(Cl)cc2)CC1,Active
13,CC(C(=O)NCc1cc(C(C)(C)C)nn1-c1cccc(Cl)c1)c1cc(F)cc(F)c1 (configuration not stated),Active
14,CC1CCN(c2nc(C(F)(F)F)ccc2CNC(=O)C(C)c2cccc(F)c2)CC1 (configuration not stated),Active

# Results, then the molecule that gave them:
row,Activity,SMILES
1,Active,CC(C(=O)NCc1cc(C(C)(C)C)nn1-c1cccc(Cl)c1)c1ccc(Cl)c(F)c1 (configuration not stated)
2,Active,CC(C)(C)c1cc(CNC(=O)Cc2cccc(Cl)c2)n(-c2cccc(Cl)c2)n1
3,Active,CC(C(=O)NCc1cc(C(C)(C)C)nn1-c1cccc(Cl)c1)c1ccc(Cl)cc1Cl (configuration not stated)
4,Active,CC(C(=O)NCc1cc(C(C)(C)C)nn1-c1cccc(Cl)c1)c1ccc(Cl)c(Cl)c1 (configuration not stated)
5,Active,CC(C)(C)c1cc(CNC(=O)Cc2ccc(F)c(F)c2)n(-c2cccc(Cl)c2)n1
6,Active,CC(C)(C)c1cc(CNC(=O)Cc2ccc(F)cc2)n(-c2cccc(Cl)c2)n1
7,Active,CC(C(=O)NCc1cc(C(C)(C)C)nn1-c1cccc(Cl)c1)c1ccc(F)c(Cl)c1 (configuration not stated)
8,Active,CC(C)(C)c1cc(CNC(=O)Cc2ccc(F)c(Cl)c2)n(-c2cccc(Cl)c2)n1
9,Active,CC(C)(C)c1cc(CNC(=O)Cc2ccc(Cl)cc2)n(-c2cccc(Cl)c2)n1
10,Active,CC(C(=O)NCc1cc(C(C)(C)C)nn1-c1cccc(Cl)c1)c1cccc(Cl)c1 (configuration not stated)
11,Active,CC(C)(C)c1cc(CNC(=O)Cc2cccc(F)c2)n(-c2cccc(Cl)c2)n1

# Tested on: Mus musculus
# Experiment: Analgesic activity in ip dosed mouse model of formalin-induced paw edema
# Format: functional, organism-based
# Conditions: not given
# In short: as §1
row,SMILES,Activity
1,CC1CCN(c2nc(C(F)(F)F)ccc2CNC(=O)Cc2c(F)cccc2Cl)CC1,inactive

# Molecular target: T1, Transient receptor potential cation channel subfamily V member 1
# Experiment: Antagonist activity at human TRPV1 expressed in CHO cells assessed as inhibition of capsaicin-induced TRPV1 activation by FLIPR method
# Format: cell-based
# Conditions: not given
row,SMILES,pKi
1,CC1CCN(c2nc(C(F)(F)F)ccc2CNC(=O)Cc2ccc(F)cc2Cl)CC1,7.85
2,C[C@H](C(=O)NCc1cc(C(C)(C)C)nn1-c1cccc(Cl)c1)c1ccc(NS(C)(=O)=O)c(F)c1,9.52
3,O=C(Cc1ccc(F)cc1F)NCc1cc(C(F)(F)F)nn1-c1cccc(Cl)c1,7.36
4,O=C(Cc1cc(F)cc(F)c1)NCc1cc(C(F)(F)F)nn1-c1cccc(Cl)c1,7.86
5,CC1CCN(c2nc(C(F)(F)F)ccc2CNC(=O)Cc2ccc(Cl)cc2Cl)CC1,7.34
6,O=C(Cc1cccc(F)c1F)NCc1cc(C(F)(F)F)nn1-c1cccc(Cl)c1,7.94
7,CC1CCN(c2nc(C(F)(F)F)ccc2CNC(=O)Cc2ccc(F)c(C(F)(F)F)c2)CC1,8.01
8,O=C(Cc1cc(F)ccc1F)NCc1cc(C(F)(F)F)nn1-c1cccc(Cl)c1,7.23
9,O=C(Cc1ccc(F)cc1Cl)NCc1cc(C(F)(F)F)nn1-c1cccc(Cl)c1,7.41
10,CC1CCN(c2nc(C(F)(F)F)ccc2CNC(=O)[C@@H](C)c2ccc(NS(C)(=O)=O)c(F)c2)CC1 (racemic),9.52
11,CC1CCN(c2nc(C(F)(F)F)ccc2CNC(=O)Cc2c(Cl)cccc2Cl)CC1,7.40
12,CC1CCN(c2nc(C(F)(F)F)ccc2CNC(=O)Cc2cccc(Cl)c2)CC1,8.21
13,O=C(Cc1ccc(Cl)cc1)NCc1cc(C(F)(F)F)nn1-c1cccc(Cl)c1,8.20
14,CC1CCN(c2nc(C(F)(F)F)ccc2CNC(=O)Cc2cccc(Cl)c2Cl)CC1,8.31
15,CC1CCN(c2nc(C(F)(F)F)ccc2CNC(=O)Cc2c(F)cccc2Cl)CC1,8.59

# Further lines, results first:
row,pKi,SMILES
1,7.65,O=C(Cc1cccc(Cl)c1Cl)NCc1cc(C(F)(F)F)nn1-c1cccc(Cl)c1
2,7.72,CC(C)(C)c1cc(CNC(=O)Cc2c(F)cccc2Cl)n(-c2cccc(Cl)c2)n1
3,8.42,O=C(Cc1ccc(Cl)c(Cl)c1)NCc1cc(C(F)(F)F)nn1-c1cccc(Cl)c1
4,7.78,CC(C)(C)c1cc(CNC(=O)Cc2ccc(Cl)cc2Cl)n(-c2cccc(Cl)c2)n1
5,7.68,O=C(Cc1ccc(Cl)c(F)c1)NCc1cc(C(F)(F)F)nn1-c1cccc(Cl)c1
6,7.70,CC(C)(C)c1cc(CNC(=O)Cc2ccc(F)cc2Cl)n(-c2cccc(Cl)c2)n1
7,8.16,CC(C)(C)c1cc(CNC(=O)Cc2cccc(F)c2F)n(-c2cccc(Cl)c2)n1
